Measurements: ChEMBL document CHEMBL1154863 (J Nat Prod, 2010)
pKi: −log10 of the molar value. Activity calls are given as the source filed them.

How the values were obtained:
[1] = tested on: Mus musculus; assay: Effect on locomotory activity in sc dosed mouse assessed as change in spontaneous activity after 5 mins by photocell interruption readings; type: functional
Method in brief: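 Mice placed in photocell activity cages 5 min after s.c. saline or analogue. Beam interruptions recorded over the next 10 min and expressed as photocell interruption counts.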

[2] = biological target: Neuronal acetylcholine receptor; alpha4/beta2 (Rattus norvegicus, UniProt P09483+P12390); assay: Displacement of [3H]epibatidine from alpha4beta2 nAChR in rat cerebral cortex after 4 hrs by scintillation counting; type: tissue-based
Neuronal acetylcholine receptor; alpha4/beta2, sequence (P09483 whole entry): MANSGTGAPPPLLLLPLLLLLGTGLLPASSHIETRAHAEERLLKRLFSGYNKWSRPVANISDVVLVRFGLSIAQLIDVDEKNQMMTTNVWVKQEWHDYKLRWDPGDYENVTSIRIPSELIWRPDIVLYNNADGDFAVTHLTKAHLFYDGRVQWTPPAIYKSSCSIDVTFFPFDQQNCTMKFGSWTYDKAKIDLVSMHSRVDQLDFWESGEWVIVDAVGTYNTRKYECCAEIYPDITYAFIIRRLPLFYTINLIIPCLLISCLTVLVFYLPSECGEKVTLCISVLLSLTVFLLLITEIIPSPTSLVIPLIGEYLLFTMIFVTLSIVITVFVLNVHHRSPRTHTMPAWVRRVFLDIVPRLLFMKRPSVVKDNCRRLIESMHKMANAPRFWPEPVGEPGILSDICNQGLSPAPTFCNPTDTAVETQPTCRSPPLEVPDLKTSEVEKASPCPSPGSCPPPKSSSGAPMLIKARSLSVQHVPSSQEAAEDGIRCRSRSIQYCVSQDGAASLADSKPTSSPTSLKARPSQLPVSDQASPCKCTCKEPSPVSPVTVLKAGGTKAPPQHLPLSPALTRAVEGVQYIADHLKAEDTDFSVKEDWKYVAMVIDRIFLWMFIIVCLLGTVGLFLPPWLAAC
Neuronal acetylcholine receptor; alpha4/beta2, sequence (P12390 whole entry): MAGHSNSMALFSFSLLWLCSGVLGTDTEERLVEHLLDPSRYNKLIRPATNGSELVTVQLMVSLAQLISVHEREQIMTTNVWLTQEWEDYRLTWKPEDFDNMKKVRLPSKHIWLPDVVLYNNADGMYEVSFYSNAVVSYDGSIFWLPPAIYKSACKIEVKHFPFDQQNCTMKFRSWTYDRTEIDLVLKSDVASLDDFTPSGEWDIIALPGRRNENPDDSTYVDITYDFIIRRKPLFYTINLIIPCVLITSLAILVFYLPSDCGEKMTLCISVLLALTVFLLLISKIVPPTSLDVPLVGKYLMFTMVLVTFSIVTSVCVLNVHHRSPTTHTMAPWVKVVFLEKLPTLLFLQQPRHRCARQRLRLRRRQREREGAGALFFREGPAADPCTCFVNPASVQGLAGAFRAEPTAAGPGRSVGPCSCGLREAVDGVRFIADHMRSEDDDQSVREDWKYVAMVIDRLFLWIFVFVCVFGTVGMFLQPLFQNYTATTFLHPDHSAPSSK
Method in brief: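 Rat cerebral cortex homogenate (3 mg wet weight, washed three times) in 50 mM Tris pH 7.4 with NaCl, KCl, CaCl2, MgCl2. 4 h at room temperature. Filtration onto polyethylenimine-soaked GF/B, scintillation counting. Ki from IC50 by Cheng-Prusoff.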

[3] = tested on: Mus musculus; assay: Inhibition of nicotine-induced antinociception in mouse assessed as reaction time taken to jump or lick paw at 10000 ug/kg after 5 mins by hot plate test; type: functional
[4] = biological target: Neuronal acetylcholine receptor subunit alpha-7 (Rattus norvegicus, UniProt Q05941); assay: Displacement of [3H]iodo-MLA from alpha7 nAChR in rat cerebral cortex after 2 hrs by scintillation counting; type: tissue-based
Neuronal acetylcholine receptor subunit alpha-7, sequence (Q05941 whole entry): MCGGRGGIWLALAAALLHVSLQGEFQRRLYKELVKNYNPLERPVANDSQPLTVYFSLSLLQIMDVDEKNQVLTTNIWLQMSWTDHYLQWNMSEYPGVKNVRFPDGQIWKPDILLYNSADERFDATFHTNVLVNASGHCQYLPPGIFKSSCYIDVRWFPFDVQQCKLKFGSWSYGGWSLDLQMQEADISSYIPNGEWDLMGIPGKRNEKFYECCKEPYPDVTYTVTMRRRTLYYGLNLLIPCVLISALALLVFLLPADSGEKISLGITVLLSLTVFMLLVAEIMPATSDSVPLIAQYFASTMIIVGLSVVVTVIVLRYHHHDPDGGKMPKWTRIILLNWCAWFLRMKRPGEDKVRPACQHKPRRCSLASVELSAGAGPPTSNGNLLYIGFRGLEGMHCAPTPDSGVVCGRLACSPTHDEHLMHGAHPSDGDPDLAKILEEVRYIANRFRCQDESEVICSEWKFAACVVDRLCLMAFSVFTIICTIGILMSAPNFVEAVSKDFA
Method in brief: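 Washed rat cerebral cortex homogenate (3 mg wet weight) in Tris pH 7.4 buffer with salts. 2 h on ice. Nonspecific binding defined with 300 µM (−)-nicotine. Filtered onto BSA-soaked GF/B, then microplate scintillation counting.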

[5] = tested on: Mus musculus; assay: Effect on rectal body temperature in sc dosed mouse assessed as change in temperature after 30 mins by inducible hypothermia test; type: functional; details: 0.5 h
Method in brief: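 Rectal temperature measured in mice with a thermistor probe inserted 24 mm, read before and 30 min after s.c. saline or analogue. Change from pre-treatment value calculated for each mouse.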

[6] = tested on: Mus musculus; assay: Antinociceptive activity in sc dosed mouse assessed as reaction time taken to jump or lick paw after 5 mins by hot plate test; type: functional
Method in brief: (§1)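 Mice placed in a glass cylinder on a 55.0 °C hot plate. Two control latencies taken at least 10 min apart; normal latency 8–12 s. Jump or paw lick scored. Tested 5 min after s.c. injection, eight mice per dose. %MPE calculated against a 40 s maximum.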

[7] = tested on: Mus musculus; assay: Antinociceptive activity in sc dosed mouse after 5 mins by tail flick test; type: functional
Method in brief: (§2)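 Mice, tail-flick by the D'Amour–Smith method. Baseline latency 2–4 s, 10 s cutoff. Tested 5 min after s.c. injection. Response expressed as %MPE = (test−control)/(10−control)×100. 8–12 mice per dose, at least four doses per dose-response curve.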

[8] = tested on: Mus musculus; assay: Inhibition of nicotine-induced antinociception in sc dosed mouse assessed as tail withdrawal latency after 5 mins by tail flick test; type: functional
[9] = tested on: Mus musculus; assay: Inhibition of nicotine-induced antinociception in sc dosed mouse assessed as reaction time taken to jump or lick paw after 5 mins by hot plate test; type: functional
[10] = tested on: Mus musculus; assay: Inhibition of nicotine-induced antinociception in mouse assessed as reaction time taken to jump or lick paw at 100 ug/kg after 5 mins by hot plate test; type: functional
[11] = tested on: Mus musculus; assay: Antinociceptive activity in mouse at 2 mg/kg, sc after 5 mins by tail flick test; type: functional; details: route subcutaneous; method in brief: as §2
[12] = tested on: Mus musculus; assay: Antinociceptive activity in mouse assessed as reaction time taken to jump or lick paw at 2 mg/kg, sc after 5 mins by hot plate test; type: functional; details: route subcutaneous; method in brief: as §1
[13] = tested on: Mus musculus; assay: Inhibition of nicotine-induced antinociception in mouse assessed as reaction time taken to jump or lick paw at 50 ug/kg after 5 mins by hot plate test; type: functional
[14] = Mus musculus, Tail, sc, 5 min, read-out: ED50

| SMILES | ED50 [1] | pKi [2] | pKi [4] | ED50 [5] | ED50 [6] | ED50 [7, 14] | AD50 [8] | further results |
| --- | --- | --- | --- | --- | --- | --- | --- | --- |
| Clc1ncc([C@H]2C[C@@H]3CC[C@H]2N3)cc1-c1ccccc1 | 0.35 mg/kg | 10.68 | 6.59 | 0.4 mg/kg | 1 mg/kg | 0.7 mg/kg | 0.28 mg/kg | inhibition in vivo at 10 mg/kg [3]: 30% |
| Clc1ccc([C@@H]2C[C@H]3CC[C@@H]2N3)cn1 (stereo in doubt; (+)-1) [(+)-EPIBATIDINE] | 0.001 mg/kg | – | – | 0.004 mg/kg | 0.004 mg/kg | 0.0061 mg/kg | – | – |
| Clc1ncc([C@H]2C[C@@H]3CC[C@H]2N3)cc1-c1cccc(Br)c1 | 0.11 mg/kg | 10.80 | 7.07 | 0.67 mg/kg | 2.2 mg/kg | 0.54 mg/kg | 0.01 mg/kg | AD50 [9]: 0.22 mg/kg |
| Clc1ccc(-c2cc([C@H]3C[C@@H]4CC[C@H]3N4)cnc2Cl)cc1 | 0.53 mg/kg | 10.41 | 6.68 | 0.89 mg/kg | 2 mg/kg | 2.6 mg/kg | 0.001 mg/kg | inhibition in vivo at 0.1 mg/kg [10]: 10% |
| CN(C)c1cccc(-c2cc([C@H]3C[C@@H]4CC[C@H]3N4)cnc2Cl)c1 | – | 11.05 | 5.96 | 3.3 mg/kg | – | – | 0.02 mg/kg | AD50 [9]: 0.56 mg/kg; Activity [11]: 0%; Activity [12]: 0% |
| CN1CCC[C@H]1c1cccnc1 [NICOTINE] | 0.5 mg/kg | – | – | 1 mg/kg | 0.65 mg/kg | 1.3 mg/kg | – | – |
| O=[N+]([O-])c1ccc(-c2cc([C@H]3C[C@@H]4CC[C@H]3N4)cnc2Cl)cc1 | 0.24 mg/kg | 10.82 | 6.60 | 0.23 mg/kg | 0.38 mg/kg | 0.46 mg/kg | 0.007 mg/kg | inhibition in vivo at 0.05 mg/kg [13]: 17% |
| c1cnc2cc3c(cc2n1)[C@@H]1CNC[C@H]3C1 | – | – | – | – | – | – | – | Activity [6]: inactive; Activity [7]: inactive |
| Clc1ccc([C@@H]2C[C@H]3CC[C@@H]2N3)cn1 (stereo in doubt; (-)-1) [(+)-EPIBATIDINE] | – | – | – | – | – | – | – | ED50 [7]: 0.0066 mg/kg |
